Source: PubChem
Shown are actives, neighbours in structure and some others; about 4.6% of the full set was active somewhere.
FAS-TE inh – inhibitors of human fatty acid synthase thioesterase domain; P49327; recombinant FAS-TE, OMFH fluorogenic substrate, fluorescence endpoint; inhibition, % at 15 µM; 360,000 compounds, 0.67% hits; AID 602261;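 active means compounds whose normalised, plate-corrected inhibition of enzyme fluorescence in the single-dose primary screen is 50% or more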;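 further: 0% = DMSO with enzyme and 100% = substrate without enzyme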
UCH37 inh – inhibitors of human deubiquitinating enzyme UCH37 | 330,000 compounds, 0.33% hits | inhibition, % (test concentration not listed) | Q9Y5K5 | purified proteasome/UCH37, Ub-AMC cleavage fluorescence;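 active means mean inhibition over replicate wells above about 20%, limit read from the data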;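 further: 0% = compound-free wells with enzyme and 100% = wells lacking proteasome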
Target sequence (Q9Y5K5 whole entry, looked up): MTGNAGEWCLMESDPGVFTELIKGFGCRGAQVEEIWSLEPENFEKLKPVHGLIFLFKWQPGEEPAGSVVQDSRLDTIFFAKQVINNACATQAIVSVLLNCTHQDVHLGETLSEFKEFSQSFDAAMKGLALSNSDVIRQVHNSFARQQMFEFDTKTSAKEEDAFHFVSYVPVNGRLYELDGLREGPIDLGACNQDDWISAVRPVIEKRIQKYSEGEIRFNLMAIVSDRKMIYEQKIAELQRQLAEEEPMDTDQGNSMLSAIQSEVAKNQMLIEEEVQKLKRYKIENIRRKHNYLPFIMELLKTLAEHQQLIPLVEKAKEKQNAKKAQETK
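Signal – fluorescence, ex 355 nm, em 460 nm · System – Proteasome-bound UCH37 · Input – 0.15 nM proteasome as dispensed · Timing – 30 min preincubation with enzyme, 25 min cleavage at room temperature · Read-out basis – percent inhibition of cleavage signal versus uninhibited and no-proteasome wells · Medium – Tris-HCl pH 7.4 with ATP-MgCl2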
HDAC3 inh – blocks human histone deacetylase 3. O15379. recombinant HDAC3, fluorogenic peptide/trypsin coupled, fluorescence. inhibition, % at 8.3 µM. 320,000 compounds, 0.15% hits; in the data active means inhibition above about 26%, passing the limit was not always enough
Rtt109 HAT inh – blocks Candida albicans Rtt109/Vps75 acetyltransferase activity. 330,000 compounds, 0.16% hits. Q5AAJ8. purified Rtt109/Vps75, ThioGlo CoA-SH fluorescence, 4 h. inhibition, % at 34.9 µM;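 active means inhibition of at least 50% in every replicate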
M18AAP inhibitor – blocks P. falciparum M18 aspartyl aminopeptidase; recombinant PfM18AAP, H-Glu-NHMec fluorogenic cleavage; inhibition, % at 7.35 µM; 290,000 compounds, 1.2% hits;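 active means inhibition above the campaign mean inhibition over all tested compounds plus 3 SD, cut at about 28% in these data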;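 further: 0% = plate median of test compound wells and 100% = 2 mM ZnCl2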
ALR H2O2 inh – human ALR oxidase inhibition via reduced H2O2; purified ALR, DTT oxidation, H2O2 HRP-luminol luminescence; P55789; AID 485317; inhibition, % (no concentration beside the values); 290,000 compounds, 3.8% hits;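 active means mean replicate inhibition above about 79%, with every replicate also reaching it, limit read from the data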
Target sequence (P55789 whole entry, looked up): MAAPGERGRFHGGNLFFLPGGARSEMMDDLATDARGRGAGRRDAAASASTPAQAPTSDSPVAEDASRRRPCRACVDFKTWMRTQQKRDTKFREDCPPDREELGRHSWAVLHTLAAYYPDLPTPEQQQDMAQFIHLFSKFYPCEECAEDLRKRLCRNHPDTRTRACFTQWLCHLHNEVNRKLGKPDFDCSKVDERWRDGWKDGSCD
* marks the source's active call; other numbers are inactive results.

Screening CCOC(=O)c1cc(C(O)(C(=O)OC)C(F)(F)F)c(N=CN(C)C)o1 (configuration not stated) returned UCH37 inh 10.
`Oc1ccccc1/C=N/NP(=S)(c1ccccc1)c1ccccc1` gave FAS-TE inh 30, HDAC3 inh 0, Rtt109 HAT inh 2, M18AAP inhibitor -2 and ALR H2O2 inh -1.
NC(N)=NN=Cc1ccc(N2CCOCC2)cc1 was read as UCH37 inh -80.
Screening O=C1C(Cl)=CC(=Nc2ccc(O)cc2)C=C1Cl returned FAS-TE inh 2, UCH37 inh 2, HDAC3 inh 7, Rtt109 HAT inh -2 and ALR H2O2 inh 99*.
For COP(=O)(NC(C)=O)SC (configuration not stated) the results were FAS-TE inh -5 and Rtt109 HAT inh -3.
For O=C(O)C12C3CCCC1C32c1ccccc1 (configuration not stated) the results were FAS-TE inh -6, UCH37 inh 1, HDAC3 inh -1, M18AAP inhibitor 4 and ALR H2O2 inh 99*.
`Oc1cccc(C=NNP(=S)(c2ccccc2)c2ccccc2)c1` gave UCH37 inh 1.
COc1cc(/C=C/[N+](=O)[O-])ccc1O was read as FAS-TE inh -6, UCH37 inh 4, HDAC3 inh -3, Rtt109 HAT inh 15, M18AAP inhibitor 29* and ALR H2O2 inh 43.
For CC(C)N1C(=O)/C(=C/C=C/c2ccco2)C(=O)N(Cc2ccco2)C1=O the results were FAS-TE inh -8, UCH37 inh 4, HDAC3 inh 14, Rtt109 HAT inh 1, M18AAP inhibitor 27 and ALR H2O2 inh 98*.
Screening O=c1[nH]c2ccccc2n1C1CCN(C(c2ccnc3ccccc23)c2nnnn2-c2ccc3c(c2)OCCO3)CC1 (configuration not stated) returned FAS-TE inh 17.
`CN1C(=O)C(=Cc2ccc(N3CCCCC3)o2)C(=O)N(C)C1=S` gave FAS-TE inh -22, HDAC3 inh -1, Rtt109 HAT inh -7, M18AAP inhibitor -6 and ALR H2O2 inh 1.
`CC(Cc1ccccc1)NC(=O)Cc1ccc(N(C)C)cc1` (configuration not stated) gave FAS-TE inh -9, UCH37 inh 1, HDAC3 inh 1, Rtt109 HAT inh -2, M18AAP inhibitor 8 and ALR H2O2 inh 99*.
For COP(=O)(OC)C1(Nc2ccc(C)cc2)CCCCC1 the results were FAS-TE inh -5, UCH37 inh -1, HDAC3 inh 2, Rtt109 HAT inh 2, M18AAP inhibitor 4 and ALR H2O2 inh 99*.
Screening Clc1ccccc1CN1CCN(c2ccccc2)CC1 returned FAS-TE inh 5, UCH37 inh 4, HDAC3 inh 7, Rtt109 HAT inh 3, M18AAP inhibitor 10 and ALR H2O2 inh 99*.
`Cc1cc(C)cc(N2C(=O)/C(=C\c3ccc(N4CCN(C)CC4)o3)C(=O)NC2=S)c1` gave FAS-TE inh -8, UCH37 inh 24*, HDAC3 inh -12, M18AAP inhibitor 6 and ALR H2O2 inh -3.
`C=CCN1C(=O)NC(=O)/C(=C/c2cnc(SC)nc2)C1=O` gave FAS-TE inh 0, UCH37 inh 0, HDAC3 inh 3, Rtt109 HAT inh 1, M18AAP inhibitor 7 and ALR H2O2 inh 18.
`COc1cc(C(=O)N/N=C/C23CC[C@@H](O)CC2(O)CC[C@@H]2[C@@H]3CCC3(C)C(C4=CC(=O)OC4)CCC23O)ccc1O` (some centres not stated) gave FAS-TE inh -3, HDAC3 inh 2, Rtt109 HAT inh 6, M18AAP inhibitor 4 and ALR H2O2 inh 95*.
Screening S=C=Nc1cccc(C2(N3CCCCC3)CCCCC2)c1 returned FAS-TE inh -3, UCH37 inh 1, HDAC3 inh -7, Rtt109 HAT inh 30 and ALR H2O2 inh -18.
Screening CC1CCCC=CC2CC(O)CC2C(O)C=CC(=O)O1 (configuration not stated) returned UCH37 inh -1.
For CCc1ccc(NC(=O)CCNC(=O)N2C[C@H]3C[C@@H](C2)c2cccc(=O)n2C3)cc1 the results were FAS-TE inh 1, UCH37 inh 0, HDAC3 inh 6, Rtt109 HAT inh -4, M18AAP inhibitor 2 and ALR H2O2 inh -7.
`O=C(OCCOc1ccccc1)c1cc(S(=O)(=O)N2CCOCC2)ccc1Cl` gave FAS-TE inh 27, UCH37 inh 2, HDAC3 inh 2 and Rtt109 HAT inh -8.
For CC(=NOC(=O)N(C)C)c1ncc(C(F)(F)F)cc1N1CCOCC1 the results were UCH37 inh 3.
COc1ccc2[nH]cc(C3=CCNCC3)c2c1 was read as HDAC3 inh 7 and ALR H2O2 inh 97*.
Screening NC(N)=Nc1ccc2[nH]c3c(c2c1)C[C@@]1(O)[C@H]2Cc4ccc(O)c5c4[C@@]1(CCN2CC1CC1)[C@H]3O5 returned FAS-TE inh 4, UCH37 inh 4, HDAC3 inh 60*, Rtt109 HAT inh 18 and ALR H2O2 inh -3.
Screening COc1ccc(CN2C(=O)NC(=O)/C(=C\c3ccco3)C2=O)cc1 returned FAS-TE inh -1, UCH37 inh 3, HDAC3 inh 0, Rtt109 HAT inh 3, M18AAP inhibitor 5 and ALR H2O2 inh 2.
Screening O=C1NC(=O)N(Cc2ccccc2)C(=O)/C1=C/C=C/c1ccco1 returned FAS-TE inh -2, UCH37 inh 4, HDAC3 inh 5, Rtt109 HAT inh -4, M18AAP inhibitor 21 and ALR H2O2 inh 98*.
CCN1/C(=C\C=C\C2=[N+](CC)c3ccccc3C2(C)C)C(C)(C)c2ccccc21 was read as FAS-TE inh -193, UCH37 inh 10, HDAC3 inh 5, Rtt109 HAT inh -4, M18AAP inhibitor 5 and ALR H2O2 inh 88*.
For COc1ccccc1N1CCN(Cc2ccccc2Cl)CC1 the results were FAS-TE inh 21, UCH37 inh 4, HDAC3 inh -6, Rtt109 HAT inh -3 and M18AAP inhibitor 5.
For Cc1cc(=O)oc2cc3c(cc12)CCCN3 the results were FAS-TE inh -4, UCH37 inh inactive, HDAC3 inh -47, Rtt109 HAT inh -7, M18AAP inhibitor 6 and ALR H2O2 inh 93*.
For Nc1ccc(N2CCN(Cc3ccccc3Cl)CC2)c(Cl)c1 the results were FAS-TE inh 1, UCH37 inh 1, HDAC3 inh 1, Rtt109 HAT inh -3, M18AAP inhibitor -5 and ALR H2O2 inh 89*.
Screening O=[As](O)(O)c1ccc(N=Nc2ccc(O)cc2)cc1 returned FAS-TE inh 0, UCH37 inh 20, HDAC3 inh 11, Rtt109 HAT inh -4, M18AAP inhibitor 7 and ALR H2O2 inh 99*.
Screening NC(=S)c1cn(C2OC(CO)C(O)C2O)c2ncnc(N)c12 (configuration not stated) returned FAS-TE inh -10, UCH37 inh -4, HDAC3 inh 4, Rtt109 HAT inh -1, M18AAP inhibitor 40* and ALR H2O2 inh 37.
